From PubChem
MsrA inhibitor: inhibits bovine methionine sulfoxide reductase A. inhibition, % at 15.5 µM. 360,000 compounds, 0.75% hits. purified bovine MsrA, absorbance read-out; in the data active = inhibition above about 4.5%;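 note: 0% = vehicle wells with enzyme and 100% = reference inhibitor wells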
MsrA act: activates bovine MsrA enzyme; purified bovine MsrA, absorbance read-out; 360,000 compounds, 0.3% hits; AID 602163; activation, % at 10.6 µM; in the data active = activation above about 7.5%;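 note: 0% = vehicle and 100% = reference activator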
ASAP1 inh: blocks human ASAP1-stimulated Arf1 GTP hydrolysis; GDP FP detection; inhibition, % at 16.5 µM; AID 624377; Q9ULH1; 360,000 compounds, 0.19% hits; in the data active = inhibition above about 25%;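 note: 0% = vehicle with enzyme and substrate and 100% = no enzyme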
NR1D1 modulator: modulators of human Rev-erb alpha DNA binding; Rev-erbα–FITC-DNA binding, fluorescence polarization, 90 min; activity, % at 10 µM; P20393; AID 1259318; 370,000 compounds, 0.79% hits;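 active = activity above about 14%, limit read from the data; passing the limit was not always enough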;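 note: 0% = DMSO wells with 35 nM protein and 100% = DMSO wells with 750 nM protein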
sPLA2-III inh: Inhibits HGIII-sPLA2 liposome hydrolysis, primary screen; QFRET BODIPY PC-A2 liposome hydrolysis, fluorescence; inhibition, % at 12.2 µM; 370,000 compounds, 0.56% hits; AID 743126;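 active = inhibition above mean plus 3 SD of compounds lying within the high and low control bounds, cut at about 19% in these data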;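 note: 0% = median of test compound wells and 100% = no enzyme DMSO wells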
Target sequence (Q9NZ20 whole entry, looked up): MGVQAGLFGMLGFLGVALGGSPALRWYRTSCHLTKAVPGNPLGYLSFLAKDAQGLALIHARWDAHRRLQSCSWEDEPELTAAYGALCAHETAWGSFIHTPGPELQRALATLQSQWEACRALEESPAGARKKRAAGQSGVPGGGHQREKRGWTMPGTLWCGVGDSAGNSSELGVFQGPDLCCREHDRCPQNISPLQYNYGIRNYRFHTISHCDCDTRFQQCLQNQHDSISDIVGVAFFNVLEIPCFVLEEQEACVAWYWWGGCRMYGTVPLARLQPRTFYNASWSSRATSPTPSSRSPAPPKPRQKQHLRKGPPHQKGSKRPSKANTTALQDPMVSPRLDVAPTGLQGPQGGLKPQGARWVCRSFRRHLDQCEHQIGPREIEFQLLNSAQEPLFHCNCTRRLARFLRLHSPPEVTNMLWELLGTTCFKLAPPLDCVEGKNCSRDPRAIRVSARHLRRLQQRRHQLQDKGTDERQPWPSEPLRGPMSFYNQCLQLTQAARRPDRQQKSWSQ
ARFGAP1 inhibitor: inhibitors of rat ARFGAP1; Q62848; Arfgap1-stimulated ARF1 GTP hydrolysis, GDP FP detection; inhibition, % at 16.5 µM; 360,000 compounds, 0.26% hits; AID 651572;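 active = inhibition above a per-plate limit, mean inhibition of low control wells plus 3 SD, cut at about 25% in these data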;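 note: 0% = DMSO wells with enzyme and 100% = wells lacking Arfgap1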
Target sequence (Q62848 1-136 limits assumed): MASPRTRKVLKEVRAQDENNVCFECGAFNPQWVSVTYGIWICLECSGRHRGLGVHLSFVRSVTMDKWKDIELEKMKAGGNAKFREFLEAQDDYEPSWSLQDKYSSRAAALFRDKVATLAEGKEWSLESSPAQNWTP
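Material: rat Arfgap1 catalytic domain, aa 1-136; also added: human ARF1(Δ1-17)-GTP substrate; compound dosing: one concentration, 16.5 µM, DMSO 1.26%; incubation: GTP hydrolysis reaction 2 h at 25 °C; measured by: Tracer-displacement fluorescence polarization with EDTA stop, 620/688 nm; evaluation: % inhibition from polarization; repeats: one replicate per compound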
MsrA act confirm: bovine methionine sulfoxide reductase A activation confirmed; purified bovine MsrA, absorbance read-out; 1,000 compounds, 12% hits; shares compounds with MsrA act; activation, % at 10.6 µM; AID 602270; in the data active = activation above about 4%;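 note: enzyme coupled to thioredoxin and thioredoxin reductase with NADPH; 0% = vehicle wells and 100% = reference activator wells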
* marks the source's active call; other numbers are inactive results; . = not tested or not shown. Hits are enriched below; roughly 2.7% of the tested compounds scored in any of these assays.

SMILES	MsrA inhibitor	MsrA act	ASAP1 inh	NR1D1 modulator	sPLA2-III inh	ARFGAP1 inhibitor	MsrA act confirm
Cc1ccc(-n2c([C@@H]3C[C@H]3c3ccccc3)n[nH]c2=S)cc1	-0.2	8.9*	11.3	-4.0	14.4	4.6	-2.8
CCc1ccc(NC(=O)CSc2nnc(COc3ccc4c(c3)CCCC4)o2)cc1	0.2	10.6*	-18.4	-0.4	2.0	13.3	-2.5
CCOc1ccc2c(c1)C(C)=CC(C)(C)N2S(=O)(=O)c1ccc(F)cc1	0.3	0.8	-10.2	4.4	0.2	-8.1	.
Cc1cc(CN(C)C(=O)c2ccc(OC3CCN(CCc4ccccc4)CC3)cc2)on1	-1.0	11.1*	-0.1	-3.4	-11.7	-2.4	0.9
C=CCN1C(=O)c2ccccc2C1(O)Cc1ccccc1 (centres undefined)	0.2	11.5*	-9.3	8.4	-0.8	-13.0	-3.8
CCOC(=O)C1=NOC(C(=O)NCc2ccccc2)(C(=O)c2ccc(OC)cc2)C1 (centres undefined)	.	.	.	7.0	-1.6	.	.
O=C(NNC(=O)c1ccccc1[N+](=O)[O-])c1ccc(NC(=O)c2ccccc2)cc1	-0.7	-1.5	-5.3	0.9	-4.7	-2.8	.
Cc1cccc(N2CCN(S(=O)(=O)c3ccc(-c4coc(C)n4)cc3)CC2C)c1 (centres undefined)	-0.2	7.7*	3.5	2.1	-8.4	7.0	-1.2
C[C@H](CO)N1C[C@H](C)[C@@H](CN(C)S(=O)(=O)c2ccc3c(c2)OCCCO3)OCc2cnnn2CCCC1=O	-1.5	-1.4	-0.9	-5.3	9.3	-8.1	.
Cc1cc(NC(=O)CCCC(=O)OCC(F)(F)C(F)F)cc(C)c1C(=O)O	-0.6	8.3*	7.7	3.0	-2.6	11.2	-2.9
CN(C)c1ccc(/C=C/c2cccc[n+]2[O-])cc1	1.7	-5.0	2.3	3.9	-3.3	-3.7	.
CCCCN(C)S(=O)(=O)c1ccc2[nH]c(=O)oc2c1	.	.	.	-3.6	-2.6	.	.
CCOc1ccc(-c2nnc(NC3=NCCCCC3)o2)cc1	0.5	10.2*	0.6	1.1	2.8	-6.6	0.0
Cc1cc(N2CCN(C)CC2)nc2ccc(NC(=O)c3ccc4c(c3)OCO4)cc12	0.7	0.3	3.5	-0.7	-11.9	4.9	.
O=C(Cc1ccccc1)Nc1nc2ccccc2s1	-0.5	-5.1	-5.4	2.1	-21.4	6.5	.
CCOc1ccc(S(=O)(=O)N2CCCC(C(=O)NCc3cccnc3)C2)cc1 (centres undefined)	-0.8	8.9*	-7.2	2.6	-1.5	-1.1	-1.7
Clc1ccc(Cn2nc(-c3ccccc3)nc2-c2ccccc2)cc1	-0.1	8.7*	-3.5	-3.2	-3.1	9.9	-0.4
Cc1nc(SCC(=O)NC(C)c2ccccc2)c2oc3ccccc3c2n1 (centres undefined)	0.3	0.1	-10.6	14.3	6.8	-6.9	.
CCOc1ccc(N(CC(=O)Nc2c(C)n(C)n(-c3ccccc3)c2=O)S(=O)(=O)c2cccc3cccnc23)cc1	.	.	.	1.1	13.4	.	.
CCN1C(=O)N(C)[C@@H](c2ccccc2)C(C(=O)OC)=C1C	0.1	9.3*	0.0	-5.6	9.7	-3.9	-4.4
CC(C)(C)c1ccc2c(c1)OC(C(=O)N/N=C/c1ccc[nH]1)CO2 (centres undefined)	.	.	.	3.2	-1.2	.	.
COc1ccc(C(=O)N/C(=C\c2cn(S(=O)(=O)N(C)C)c3ccccc23)C(=O)NCCN2CCOCC2)cc1	4.6*	18.3*	7.1	3.0	0.6	-6.2	-1.3
O=C1C=C(NCc2ccccc2)c2ccccc2C1=O	1.9	9.4*	5.9	-5.3	-10.5	-4.8	8.9*
COc1ccc(N(CC(=O)NCc2cccnc2)S(=O)(=O)c2ccccc2)c(OC)c1	0.1	12.7*	5.6	1.7	-3.4	15.5	-1.2
COC(=O)C1CN(CCO)CCS(=O)(=O)N1Cc1cccc(Cl)c1 (centres undefined)	.	.	.	-0.9	2.6	.	.
SMILES	MsrA inhibitor	MsrA act	ASAP1 inh	NR1D1 modulator	sPLA2-III inh	ARFGAP1 inhibitor	MsrA act confirm
O=[N+]([O-])c1ccc(-[n+]2ccc3ccccc3c2)c([N+](=O)[O-])c1	2.3	11.4*	3.0	-6.1	14.7	-2.6	2.8
CC(C)C(=O)NC(=S)/C=C1/N(C)c2ccccc2C1(C)C	-0.8	-3.5	-1.4	4.0	-4.2	-7.9	.
Cc1ccc(OCC(=O)N/N=C\c2c(C)[nH]n(-c3ccccc3)c2=O)c([N+](=O)[O-])c1	2.2	10.9*	-4.1	-1.5	-15.2	-15.5	-1.0
O=c1[nH]c(=S)[nH]cc1Oc1ccc(Cl)cc1Cl	-0.1	8.8*	0.4	3.2	4.8	1.8	4.7*
CCOC(=O)/C(C#N)=C/c1cn(CCC(=O)O)nc1-c1ccccc1	3.6	-6.7	0.9	-1.8	-7.5	7.5	.
COC(=O)[C@]1(C#N)CC(=O)N(C)[C@@H]1c1ccccc1	.	.	.	2.4	4.9	.	.
O=C1N2Cc3ccccc3C2CS(=O)(=O)N1Cc1ccccc1 (centres undefined)	.	.	.	8.0	1.5	.	.
Cc1cc(OCC(=O)Nc2nnc(C3CC3)s2)ccc1C(C)C	-1.2	10.9*	-11.3	-0.1	0.6	-7.4	-2.1
NC(=S)Nc1ccc2c(c1)OCO2	-1.1	14.7*	-8.8	-3.3	2.5	5.9	-3.0
CCOC(=O)c1ccc(NC(=O)c2cc(F)c(F)cc2Cl)cc1	1.4	8.7*	-7.7	-0.7	1.7	-0.9	0.6
COc1cccc(-c2csc(NC(=O)Oc3ccccc3)n2)c1	0.0	-8.6	-11.8	3.8	-2.7	-8.1	.
CCC(=O)N1CCc2cc(Br)c(S(=O)(=O)NCc3ccccc3OC)cc21	.	.	.	0.1	4.8	.	.
Cc1cc(C)n(CCc2nc(-c3ccc(C(C)(C)C)cc3)cs2)n1	0.4	9.3*	2.8	1.5	-3.3	2.3	-3.9
CC1(C)CC(=O)C2=C(C1)N(CC1CCCO1)C(=O)NC2(C(F)(F)F)C(F)(F)F (centres undefined)	0.0	11.0*	7.7	-3.4	3.3	-0.1	-0.9
COc1cc(C(=O)NCc2ccccc2)cc(Br)c1OC	0.3	10.2*	0.4	-8.7	3.5	13.4	-1.1
O=C(Nc1ccccc1)N1CCN(c2nc3ccccc3s2)CC1	0.8	-0.7	-1.1	-1.7	3.4	-2.8	.
Cc1sc(NC(=O)CN2CCCC2)nc1-c1ccc2c(c1)CCN2C(=O)c1ccc(F)cc1	-1.2	12.1*	20.7	5.2	-19.0	0.0	-2.8
O=C(Nc1ccc(Cl)cc1)C1CCCN1S(=O)(=O)c1cccc2cccnc12 (centres undefined)	.	.	.	-3.2	8.7	.	.
COC(=O)[C@]12C[C@H](CC(=O)NCc3cccc(C(F)(F)F)c3)C(=O)N(Cc3ccc4c(c3)OCO4)C1=C[C@H](C(C)C)O[C@@H]2C1CC1	.	.	.	-5.4	-7.6	.	.
CC/C(=N/NC(=O)c1ccc(Br)o1)c1ccc(Cl)cc1	0.0	8.3*	-9.0	0.8	-0.7	5.8	0.3
CCC(=O)NC1=C(NC(C)c2ccccc2)C(=O)c2ccccc2C1=O (centres undefined)	-0.1	10.7*	4.1	4.2	5.7	-8.1	-1.2
CC(C)NC(=O)N(C)C[C@@H]1OCc2cn(nn2)CCCC(=O)N([C@H](C)CO)C[C@H]1C	0.5	13.4*	0.3	-3.7	1.3	-20.7	-2.4
